Data set [1] relates to SH-SY5Y. Kind of data set: Neuroprotective activity in human SH-SY5Y cells assessed as prevention of NMDA induced cytotoxicity by measuring cell viability at 0.1 to 5 uM incubated for 24 hrs in presence of NMDA by MTT assay. The class given is functional, cell-based. Particulars: dose 0.1-5 µM. In short, it runs like this: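 SH-SY5Y cells (~7000/well) co-incubated 24 h at 37 °C in 2% FBS medium with toxic stimulus (NMDA 250 μM or oligomycin 2.5 μM) plus compound at 0.1–5 μM. Viability by MTT, expressed as % of control.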

The nature of data set [2]: Toxicity in Zebrafish embryos assessed as variation in embryo morphology score at 10 uM incubated for 5 days by Teratogenic test. Also noted: species or system Danio rerio. Particulars: in vivo, 120 h, time 5 day. In short, it runs like this:
(§1)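 Tg(GFAP:GFP) zebrafish embryos, 8 per group, exposed from 1 h post-fertilization to increasing compound concentrations at 28 °C for about 5 days without medium change; mortality, developmental defects and morphology score assessed at 5 dpf.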

Data set [3] can be described thus: Toxicity in Zebrafish embryos assessed as variation in embryo morphology score at 1 uM incubated for 5 days by Teratogenic test. Also noted: species or system Danio rerio. Particulars: in vivo, 120 h, time 5 day. In short, it runs like this:
as §1

Data set [4] relates to SH-SY5Y. The data set is described as follows: Neuroprotective activity in human SH-SY5Y cells assessed as prevention of rotenone induced cell damage by measuring cell viability at 1 uM incubated for 24 hrs in presence of rotenone by MTT assay. In kind it is functional. The gist of the method:
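SH-SY5Y cells co-exposed 24 h at 37 °C to rotenone 25 μM and compound at 1.0 or 5.0 μM in 2% FBS medium; viability by MTT, mean ± SD of three independent experiments.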

Data set [5] concerns SH-SY5Y. Kind of data set: Neuroprotective activity in human SH-SY5Y cells assessed as prevention of NMDA induced cytotoxicity by measuring cell viability at 1 uM preincubated with PB212 for 1hrs followed by compound addition in presence of NMDA and measured after 24 hrs by MTT assay. In kind it is functional, cell-based. The gist of the method: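 SH-SY5Y cells pre-incubated 1 h with S1R antagonist PB212 (5 μM), then treated with compound (1 or 5 μM) plus PB212 (5 μM) and either rotenone 25 μM or NMDA 250 μM for 24 h; viability by MTT; two-way ANOVA with Bonferroni post hoc test.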

Data set [6] deals with SH-SY5Y. Kind of data set: Cytotoxicity against human SH-SY5Y cells assessed as cell viability at 100 uM incubated for 72 hrs by MTT assay.
For data set [7], the system named is PC-12. Kind of data set: Cytotoxicity against rat PC12 cells assessed as reduction in cell viability at <5 uM incubated for 24 hrs by MTT assay. In kind it is toxicity, cell-based. The settings on record: pc-12, 24 h.
Data set [8] is described as follows: Toxicity in Zebrafish embryos assessed as normal and vital phenotype at 0.1 to 1 uM incubated for 5 days by Teratogenic test. Also noted: species or system Danio rerio, Embryo. Particulars: in vivo, 120 h, dose 0.1-1 µM, time 5 day. In short, it runs like this:
as §1

For data set [9], the system named is PC-12. Kind of data set: Neuroprotective activity in rat PC12 cells assessed as induction of NGF-mediated neurite outgrowth at 0.1 to 5 uM in presence of NE-100 by neurite outgrowth assay. In kind it is functional, cell-based. The settings on record: dose 0.1-5 µM. The gist of the method: (§2)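 PC12 cells stimulated with NGF (2.5 nM) and treated with compound up to 5 μM, alone or after pre-treatment with S1R antagonist NE-100 (3 μM); read-out is percentage of cells bearing neurite sprouts; mean ± SEM of three independent experiments.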

Data set [10] deals with Sigma intracellular receptor 2 (Homo sapiens, UniProt Q5BJF2). The data set is described as follows: Displacement of [3H]DTG from sigma 2 receptor (unknown origin) assessed as inhibition constant by scintillation counting analysis. In short, it runs like this: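 Radioligand displacement at S1R with [3H](+)pentazocine (15 nM) and at S2R with [3H]DTG (25 nM); S2R assay includes 1 μM cold (+)pentazocine to mask S1R sites. Bound radioactivity counted by scintillation. IC50 and Hill slope from non-linear Hill fit of competition curves; Ki by Cheng–Prusoff using radioligand concentration and KD from Scatchard plot.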
Chain of Sigma intracellular receptor 2 (Q5BJF2 whole entry): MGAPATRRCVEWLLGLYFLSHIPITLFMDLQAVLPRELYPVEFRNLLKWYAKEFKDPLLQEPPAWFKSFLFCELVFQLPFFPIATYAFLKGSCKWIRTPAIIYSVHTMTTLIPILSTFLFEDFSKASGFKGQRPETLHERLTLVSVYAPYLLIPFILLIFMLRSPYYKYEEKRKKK

A short description of data set [11]: Dissociation constant, pKa of the compound. The class given is physicochemical.
A short description of data set [12]: Toxicity in Zebrafish embryos assessed as death at 50 uM incubated for 5 days by Teratogenic test. Also noted: species or system Danio rerio, Embryo. The settings on record: in vivo, 120 h, time 5 day. The gist of the method:
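Tg(GFAP:GFP) zebrafish embryos from 2 female × 1 male matings, 8 embryos per control or concentration, exposed from 1 h post-fertilization and kept at 28 °C for about 5 days without medium change. At 5 dpf (120 h) mortality and developmental abnormalities (tail shape, heart, pigmentation) were scored, with morphology given a severity score.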

Data set [13] in a line: Toxicity in Zebrafish embryos assessed as morphological abnormality by observing enlarged volume of heart at 10 uM incubated for 5 days by Teratogenic test. In kind it is tissue-based, Danio rerio. The settings on record: in vivo, 120 h, time 5 day. The gist of the method: as §1
The nature of data set [14]: Toxicity in Zebrafish embryos assessed as morphological abnormality by observing inflated swim bladder at 10 uM incubated for 5 days by Teratogenic test. The class given is tissue-based, Danio rerio, Embryo. Particulars: in vivo, 120 h, time 5 day. In short, it runs like this: as §1
A short description of data set [15]: Toxicity in Zebrafish embryos assessed as morphological abnormality by observing poor pigmentation at 10 uM incubated for 5 days by Teratogenic test. The settings on record: in vivo, 120 h, time 5 day. Also noted: species or system Danio rerio, Embryo. In short, it runs like this: as §1
Data set [16] concerns PC-12. The data set is described as follows: Cytotoxicity against rat PC12 cells assessed as reduction in cell viability at <1 uM incubated for 24 hrs by MTT assay. The class given is toxicity, cell-based. The settings on record: pc-12, 24 h.
Data set [17] is described as follows: Toxicity in Zebrafish embryos assessed as morphological abnormality by observing oedema at 10 uM incubated for 5 days by Teratogenic test. Also noted: species or system Danio rerio, Embryo. Particulars: in vivo, 120 h, time 5 day. The gist of the method:
as §1

For data set [18], the system named is PC-12. Kind of data set: Neuroprotective activity in rat PC12 cells assessed as induction of NGF-mediated neurite outgrowth at 0.5 uM by neurite outgrowth assay (Rvb=26 +/- 4%). In kind it is functional. In short, it runs like this: as §2

Two molecules from ChEMBL document CHEMBL5331102, “Novel S1R agonists counteracting NMDA excitotoxicity and oxidative stress: A step forward in the discovery of neuroprotective agents” (Eur J Med Chem, 2023) can be followed below.

Structures are written as SMILES. Active and inactive are the calls of the source. The calls are words filed in the database; no cut-off is given here.

Turning to `c1ccc(CC2CCN(CCCOc3ccccc3)CC2)cc1`, the outcome in data set [1] was Active. Besides, the Activity result is reported as “Non-Toxic” in data set [2]; “Non-Toxic” in data set [3]; 68% in data set [4]; 82% in [6]; “Non-Toxic” in data set [7]; “Non-Toxic” in [8]. Moreover, the Activity entry in data set [12] and in [13] was “Toxic” each time. Further, the outcome in data set [5] and in [9] was inactive. Besides, the inhibition constant (Ki) in data set [10] was 88 nM. The pKa in data set [11] amounted to 9.26.

`c1ccc(CC2CCN(CCOc3ccccc3)CC2)cc1`: the result in data set [1] was Active. For the same molecule, the Activity entry is “Toxic” in [2]; “Non-Toxic” in data set [3]; 65% in [4]; 76% in [6]; “Toxic” in [14]; “Non-Toxic” in data set [8]. For the same molecule, the Activity entry is given as “Toxic” in data set [15]; “Non-Toxic” in [16]; “Toxic” in data set [12]; “Toxic” in [17]; 37% in data set [18]; 100% in data set [13]. In addition, the result in data set [5] and in [9] was inactive. For the same molecule, the inhibition constant Ki in data set [10] was 72 nM. In data set [11], this molecule showed a pKa of 8.56.
